Assay results published in article PMC3359464 (Medicinal Chemistry Research, 2011).
Residues, ends and D or L forms follow the SMILES beside them.

How the values were obtained:
APM [1] = target: T1, APM (Sus scrofa, UniProt P15145); assay: Degradation rates of EMs by purified APM with and without inhibitors; format: biochemical
T1 sequence (P15145 2-963): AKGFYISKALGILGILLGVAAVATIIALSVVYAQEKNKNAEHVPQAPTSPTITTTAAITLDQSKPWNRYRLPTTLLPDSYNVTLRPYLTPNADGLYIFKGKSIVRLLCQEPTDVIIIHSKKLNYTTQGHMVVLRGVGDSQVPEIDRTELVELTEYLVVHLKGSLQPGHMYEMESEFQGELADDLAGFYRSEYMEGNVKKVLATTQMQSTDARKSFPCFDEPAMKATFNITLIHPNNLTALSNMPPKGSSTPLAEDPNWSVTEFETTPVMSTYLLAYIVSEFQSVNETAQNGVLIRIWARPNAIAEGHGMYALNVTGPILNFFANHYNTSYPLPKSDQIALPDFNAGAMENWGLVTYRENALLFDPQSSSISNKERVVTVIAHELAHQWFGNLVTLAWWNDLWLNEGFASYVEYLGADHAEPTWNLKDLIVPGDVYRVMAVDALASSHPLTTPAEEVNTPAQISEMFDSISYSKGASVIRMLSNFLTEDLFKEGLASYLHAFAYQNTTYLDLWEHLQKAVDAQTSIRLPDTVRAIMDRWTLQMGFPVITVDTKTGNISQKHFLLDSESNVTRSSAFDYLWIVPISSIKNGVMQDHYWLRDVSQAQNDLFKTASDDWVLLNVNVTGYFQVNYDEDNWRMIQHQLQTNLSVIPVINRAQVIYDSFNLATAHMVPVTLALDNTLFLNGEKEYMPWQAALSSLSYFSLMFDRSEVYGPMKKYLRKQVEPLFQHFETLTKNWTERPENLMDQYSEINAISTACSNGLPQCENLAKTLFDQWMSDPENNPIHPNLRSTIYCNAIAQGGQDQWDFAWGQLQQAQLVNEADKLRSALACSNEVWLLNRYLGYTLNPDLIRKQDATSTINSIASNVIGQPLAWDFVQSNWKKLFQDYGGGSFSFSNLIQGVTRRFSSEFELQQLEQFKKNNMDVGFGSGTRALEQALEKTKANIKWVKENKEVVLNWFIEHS

[2] = test system: rat spinal cord homogenate; conditions: ref Sugimoto-Watanabe et al., [1999]; cited from earlier work
DPP IV = assay: Degradation rates of EMs by purified DPP IV with and without inhibitors; format: biochemical
Summary of the method: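 Commercial purified DPP IV at 0.002 mg protein/ml incubated with endomorphin and test compound (1 mM solutions in 50 mM Tris–HCl, pH 7.4) at 37°C for 0, 7.5, 15, 22.5 and 30 min. Stopped on ice with 1 M HCl, centrifuged, RP-HPLC on C18 (0.1% TFA/acetonitrile gradient). k from linear regression of ln(A/A0) versus time; % inhibition from k with and without inhibitor. Three experiments in duplicate; mean ± SEM.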

APM [3] = target: T2, APM (Sus scrofa, UniProt P15145, species not given); assay: Degradation rates of EMs by purified APM with and without inhibitors; format: biochemical; conditions: purified APM (commercially available enzyme), pH 7.4
T2 sequence (P15145 2-963): T1 sequence (P15145 2-963)

[4] = Blood-brain barrier crossing; format: in vivo; conditions: preliminary results
[5] = substrate EM-1, 37°C, 0-30 min, Tris-HCl pH 7.4
[6] = substrate EM-2, 37°C, 0-30 min, Tris-HCl pH 7.4

In the case of `CCCCC[C@H](CC(=O)NO)C(=O)N[C@H](C(=O)N1CCC[C@H]1CO)C(C)C` [Actinonin, actinonin], the “100 × k, degradation rate of EM-1 by APM in the presence of inhibitor” value (APM [1]; [5]) is listed as 1.88 ± 0.09 min⁻¹, the “100 × k, degradation rate of EM-2 by APM in the presence of inhibitor” value (APM [1]; [6]) is listed as 1.50 ± 0.05 min⁻¹ and the “Effect on EM-1 degradation in rat spinal cord homogenate” value [2] is listed as “significantly blocked EM-1 degradation”.

In the case of `NC(=O)[C@H](Cc1ccccc1)NC(=O)[C@H](Cc1c[nH]c2ccccc12)NC(=O)[C@@H]1CCCN1C(=O)[C@@H](N)Cc1ccc(O)cc1` [EM-1, Tyr-Pro-Trp-Phe-NH2], the half-life (DPP IV; purified DPP IV (commercially available enzyme), pH 7.4) is reported as 16.7 ± 0.52 min, the “Resistance to DPP IV relative to EM-2” value (DPP IV; without inhibitor) is reported as “about 1.5 times” and the “100 × k, degradation rate of EM-1 by DPP IV alone” value (DPP IV; without inhibitor, 37°C) is reported as 4.12 ± 0.2 min⁻¹. The “100 × k, degradation rate of EM-1 by APM alone” value (APM [1]; without inhibitor, 37°C) was 3.51 ± 0.09 min⁻¹ and the half-life (APM [3]) was 19.7 ± 0.5 min.

In the case of `C[C@H](NC(=O)[C@@H]1CCCN1C(=O)[C@@H](N)Cc1ccc(O)cc1)C(N)=O` [EMDB-2, Tyr-Pro-Ala-NH2] (H-Tyr-Pro-Ala-NH2; N-terminus assumed), the “Crossing of the blood-brain barrier” value [4] is reported as “do not cross the blood–brain barrier”.

For Ile-Pro-Ile [Diprotin A], the “100 × k, degradation rate of EM-1 by DPP IV in the presence of inhibitor” value (DPP IV; [5]) was 0.13 ± 0.01 min⁻¹ and the “100 × k, degradation rate of EM-2 by DPP IV in the presence of inhibitor” value (DPP IV; [6]) was 0.18 ± 0.01 min⁻¹.
